SMILES strings stand for the structures. Converted amounts (≈) assume the structure as drawn.

The test system of test [1] is Schizaphis graminum. Nature of the test: Resistance index, ratio of LC50 for organophosphate-resistant clone of Schizaphis graminum OR2 adult or last-instar nymphs to LC50 for organophosphate-susceptible clone of Schizaphis graminum OSS adult or last-instar nymphs. It counts as functional. More on the design: reference not given here.
The test system of test [2] is Schizaphis graminum. The test can be described thus: Resistance index, ratio of LC50 for organophosphate-resistant clone of Schizaphis graminum OR1 adult or last-instar nymphs to LC50 for organophosphate-susceptible clone of Schizaphis graminum OSS adult or last-instar nymphs. It counts as functional. The arrangement: reference not given here.
For test [3], the system named is Schizaphis graminum. Nature of the test: Insecticidal activity against organophosphate-resistant clone of Schizaphis graminum OR2 adult or last-instar nymphs assessed as insect mortality after 8 hr. The conditions noted are these: OR2, 8 h. The class given is functional.
Test [4] deals with Schizaphis graminum. The test can be described thus: Insecticidal activity against organophosphate-resistant clone of Schizaphis graminum OR1 adult or last-instar nymphs assessed as insect mortality after 8 hr. The class given is functional. The conditions noted are these: OR1, 8 h.
The test system of test [5] is Schizaphis graminum. The test can be described thus: Insecticidal activity against organophosphate-susceptible clone of Schizaphis graminum OSS adult or last-instar nymphs assessed as insect mortality after 8 hr. It counts as functional.
Test [6] addresses Acetylcholinesterase (Schizaphis graminum) (UniProt Q9BMJ1). Nature of the test: Resistance index, ratio of bimolecular rate constant Ki for AChE in rganophosphate-resistant clone of Schizaphis graminum OR2 to bimolecular rate constant Ki for AChE in organophosphate-susceptible clone of Schizaphis graminum OSS.
Test [7] shares this target. The test can be described thus: Resistance index, ratio of bimolecular rate constant Ki for AChE in rganophosphate-resistant clone of Schizaphis graminum OR1 to bimolecular rate constant Ki for AChE in organophosphate-susceptible clone of Schizaphis graminum OSS.
Test [8] concerns the target T1, Acetylcholinesterase (Schizaphis graminum, UniProt Q9BMJ1). Nature of the test: Inhibition of AChE in organophosphate-resistant clone of Schizaphis graminum OR2 adult or last-instar nymphs homogenates assessed as bimolecular rate constant pre-incubated with compound for 2 min at 25 degC before addition of ATC and DTNB solution. Put shortly: (§1)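 Clones mass-reared on whole sorghum plants (hybrid NC+ 160) at 25 ± 2 °C with a 16:8 h L/D photoperiod. Greenbug AChE was preincubated with an organophosphate oxon inhibitor for 2 min at 25 °C. Residual AChE activity was then measured as a percentage of an inhibitor-free control.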

Test [9] has as its target T1, Acetylcholinesterase. The test can be described thus: Inhibition of AChE in organophosphate-resistant clone of Schizaphis graminum OR1 adult or last-instar nymphs homogenates assessed as bimolecular rate constant pre-incubated with compound for 2 min at 25 degC before addition of ATC and DTNB solution. Put shortly: as §1
In test [10] the target is T1, Acetylcholinesterase. The test can be described thus: Inhibition of AChE in organophosphate-susceptible clone of Schizaphis graminum OSS adult or last-instar nymphs homogenates assessed as bimolecular rate constant pre-incubated with compound for 2 min at 25 degC before addition of ATC and DTNB solution. Put shortly: as §1

Acetylcholinesterase (Schizaphis graminum), sequence (Q9BMJ1 as listed by the source): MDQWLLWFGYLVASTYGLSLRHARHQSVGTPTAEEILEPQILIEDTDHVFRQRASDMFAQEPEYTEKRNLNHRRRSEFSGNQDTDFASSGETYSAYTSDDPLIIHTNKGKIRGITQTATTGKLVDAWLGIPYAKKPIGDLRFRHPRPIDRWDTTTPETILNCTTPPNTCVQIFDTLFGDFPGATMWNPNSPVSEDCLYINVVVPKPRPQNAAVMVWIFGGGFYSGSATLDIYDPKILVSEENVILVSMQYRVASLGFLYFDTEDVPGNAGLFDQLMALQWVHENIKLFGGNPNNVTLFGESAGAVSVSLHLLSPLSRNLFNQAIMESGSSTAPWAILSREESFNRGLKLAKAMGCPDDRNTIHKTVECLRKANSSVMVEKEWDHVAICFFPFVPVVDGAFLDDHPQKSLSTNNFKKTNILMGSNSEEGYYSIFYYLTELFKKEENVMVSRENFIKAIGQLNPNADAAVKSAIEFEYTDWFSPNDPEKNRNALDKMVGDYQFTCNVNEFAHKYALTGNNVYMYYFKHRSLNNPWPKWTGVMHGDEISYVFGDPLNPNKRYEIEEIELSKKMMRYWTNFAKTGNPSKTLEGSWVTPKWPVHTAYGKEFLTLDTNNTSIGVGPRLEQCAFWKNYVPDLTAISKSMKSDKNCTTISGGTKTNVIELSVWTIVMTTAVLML
T1 sequence (Q9BMJ1 whole entry): as the sequence (Q9BMJ1 as listed by the source) above

Turning to `CCOP(=S)(OCC)Oc1nc(Cl)c(Cl)cc1Cl` [CHLORPYRIFOS], the RatioLC50 was found to be 53.8 in the test with Schizaphis graminum [1] and 10.6 in the test on Schizaphis graminum [2]. The results for the LC50 in the test with Schizaphis graminum [3], in the test with Schizaphis graminum [4] and with Schizaphis graminum [5] were 1.96 µg/mL (≈ 5.59 µM), 0.39 µg/mL (≈ 1.11 µM) and 0.036 µg/mL (≈ 0.103 µM), respectively.
With `COP(=O)(OC)Oc1ccc([N+](=O)[O-])cc1` [DIMETHYL 4-NITROPHENYL PHOSPHATE], the Ratio in test [6] was 2.2; in test [7], 2.1. Besides, the Ki turned out to be 0.0217 M⁻¹ s⁻¹ on Acetylcholinesterase [8], 0.0225 M⁻¹ s⁻¹ at Acetylcholinesterase [9] and 0.0483 M⁻¹ s⁻¹ on Acetylcholinesterase [10].
Consider `CCOP(=S)(OCC)SCCSCC` [DISULFOTON], for which the RatioLC50 in the test with Schizaphis graminum [1] was found to be 93.7; in the test on Schizaphis graminum [2] it was 39.6. In addition, the results for the LC50 in the test on Schizaphis graminum [3], in the test on Schizaphis graminum [4] and in the test on Schizaphis graminum [5] were 15.1 µg/mL (≈ 55 µM), 6.37 µg/mL (≈ 23.2 µM) and 0.16 µg/mL (≈ 0.583 µM), respectively.
With `COP(=S)(OC)Oc1ccc([N+](=O)[O-])cc1` [METHYL PARATHIONE], the figures for the RatioLC50 with Schizaphis graminum [1] and in the test on Schizaphis graminum [2] were 41.3 and 11.1, respectively. In addition, the values for the LC50 with Schizaphis graminum [3], with Schizaphis graminum [4] and in the test with Schizaphis graminum [5] were 1.27 µg/mL (≈ 4.83 µM), 0.34 µg/mL (≈ 1.29 µM) and 0.031 µg/mL (≈ 0.118 µM), respectively.
As for `CNC(=O)CSP(=O)(OC)OC` [Omethoate], the Ratio in test [6] stood at 3.5; in test [7] it was 3.8. The figures for the Ki at Acetylcholinesterase [8], at Acetylcholinesterase [9] and on Acetylcholinesterase [10] were 0.0222 M⁻¹ s⁻¹, 0.0207 M⁻¹ s⁻¹ and 0.077 M⁻¹ s⁻¹, respectively. The RatioLC50 in the test on Schizaphis graminum [1] came out at 30.6; in the test with Schizaphis graminum [2] it was 38.9. Besides, the LC50 with Schizaphis graminum [3] turned out to be 6.28 µg/mL (≈ 29.5 µM); in the test on Schizaphis graminum [4], 8.01 µg/mL (≈ 37.6 µM); with Schizaphis graminum [5], 0.21 µg/mL (≈ 0.985 µM).
Take `CCOP(=O)(OCC)Oc1ccc([N+](=O)[O-])cc1` [PARAOXON]: the Ratio in test [6] was found to be 2; in [7], 1.8. Besides, the results for the Ki at Acetylcholinesterase [8], on Acetylcholinesterase [9] and at Acetylcholinesterase [10] were 0.012 M⁻¹ s⁻¹, 0.0135 M⁻¹ s⁻¹ and 0.0237 M⁻¹ s⁻¹, respectively.
As for `CCOP(=S)(OCC)Oc1ccc([N+](=O)[O-])cc1` [PARATHION], the RatioLC50 was 326.9 in the test with Schizaphis graminum [1] and 40.8 with Schizaphis graminum [2]. The LC50 in the test on Schizaphis graminum [3] was determined as 64.8 µg/mL (≈ 222 µM); with Schizaphis graminum [4] it was 8.07 µg/mL (≈ 27.7 µM); in the test with Schizaphis graminum [5], 0.2 µg/mL (≈ 0.687 µM).
For `CCOP(=O)(OCC)SCCSCC` [demeton S], the Ratio in test [6] and in test [7] was 1.3 throughout. In addition, the results for the Ki on Acetylcholinesterase [8], at Acetylcholinesterase [9] and at Acetylcholinesterase [10] were 0.0447 M⁻¹ s⁻¹, 0.0437 M⁻¹ s⁻¹ and 0.0575 M⁻¹ s⁻¹, respectively.
On to `CCSCCSP(=O)(OC)OC` [demeton-S-methyl], for which the Ki on Acetylcholinesterase [8] stood at 0.0725 M⁻¹ s⁻¹; on Acetylcholinesterase [9], 0.0685 M⁻¹ s⁻¹; at Acetylcholinesterase [10] it was 0.101 M⁻¹ s⁻¹.

One may read the LC50 as the concentration lethal to half of the exposed cells or organisms.

Values taken from ChEMBL document CHEMBL3046733, “Comparative toxicity of selected organophosphate insecticides against resistant and susceptible clones of the greenbug, Schizaphis graminum (Homoptera: aphididae)” (J Agric Food Chem, 2000).
